Assay results: ChEMBL document CHEMBL1828520, “Anti-AIDS agents 86. Synthesis and anti-HIV evaluation of 2',3'-seco-3'-nor DCP and DCK analogues” (Eur J Med Chem, 2011)
pEC50: −log10 of the molar value.

System: Human immunodeficiency virus 1
Test: Antiviral activity against HIV1 RTMDR in human […] cells after 48 hrs by luciferase reporter gene assay
Format: functional, organism-based
Conditions: Human immunodeficiency virus 1, RTMDR
Outline: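 Single-round infection of TZM-bl cells with 200 TCID50 virus plus test sample in eight fourfold dilutions; 48 h incubation, then Bright Glo luciferase read. Highest tested concentration 20 μM.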

Q: With `CCOc1ccc2c(=O)cc(CC)oc2c1CN1CCN(C(=O)C(=O)c2cccs2)CC1` as the compound, how does the pEC50 read?
A: The pEC50 was 4.77.

Q: With `CCOc1ccc2c(=O)cc(CC)oc2c1CN1CCN(C(=O)C(=O)c2ccccc2)CC1` as the compound, how does the pEC50 read?
A: Its pEC50 is 4.79.

Q: With `CCOc1ccc2c(=O)cc(CC)oc2c1CN1CCN(C(=O)C(=O)c2c[nH]c3ccccc23)CC1` as the compound, how does the pEC50 read?
A: Its pEC50 is < 4.69.

Q: With `CCc1cc(=O)c2ccc3c(c2o1)[C@@H](OC(=O)C12CCC(C)(C(=O)O1)C2(C)C)[C@@H](OC(=O)C12CCC(C)(C(=O)O1)C2(C)C)C(C)(C)O3` (some centres not stated) as the compound, how does the pEC50 read?
A: The pEC50 was 6.70.

System: not listed separately
Test: Chemical stability of the compound in 1% HCl assessed as compound remaining at 30 min by HPLC analysis
Format: physicochemical
Conditions: read-out: Stability
Outline: (§1)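 Compound (1 mg) dissolved in MeOH (0.5 mL), 1% HCl (0.2 mL) added, shaken at room temperature. Remaining compound measured by reversed-phase HPLC (ODS2 column, 30% water/70% MeOH) as area % purity at the stated time.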

Q: With `Cc1cc(=O)oc2c3c(ccc12)OC(C)(C)[C@H](OC(=O)[C@@]12CC[C@@](C)(C(=O)O1)C2(C)C)[C@@H]3OC(=O)[C@@]12CC[C@@](C)(C(=O)O1)C2(C)C` as the compound, how does the remaining at 0.5 h read?
A: Its remaining at 0.5 h is 64%.

Q: With `CCc1cc(=O)c2ccc3c(c2o1)[C@@H](OC(=O)C12CCC(C)(C(=O)O1)C2(C)C)[C@@H](OC(=O)C12CCC(C)(C(=O)O1)C2(C)C)C(C)(C)O3` (some centres not stated) as the compound, how does the remaining at 0.5 h read?
A: Its remaining at 0.5 h is 91%.

System: not listed separately
Test: Ratio of CC50 for human TZM-bl cells to EC50 for HIV 1 NL4-3 infected in human TZM-bl cells
Conditions: not given

Q: For `CCOc1ccc2c(=O)cc(CC)oc2c1CN1CCN(C(=O)C(=O)c2ccccc2)CC1`, which “Ratio CC50/EC50” value is on record?
A: The value was >1.33.

Q: For `CCc1cc(=O)c2ccc(OCc3cccc(C(=O)OC)c3)c(COC(=O)C34CCC(C)(C(=O)O3)C4(C)C)c2o1` (configuration not stated), which “Ratio CC50/EC50” value is on record?
A: The value was 39.2.

Q: Which “Ratio CC50/EC50” value does the source give for `CCc1cc(=O)c2ccc(OCc3cc(OC)cc(OC)c3)c(COC(=O)C34CCC(C)(C(=O)O3)C4(C)C)c2o1` (configuration not stated) here?
A: The value was 1.64.

Q: For `CCc1cc(=O)c2ccc3c(c2o1)[C@@H](OC(=O)C12CCC(C)(C(=O)O1)C2(C)C)[C@@H](OC(=O)C12CCC(C)(C(=O)O1)C2(C)C)C(C)(C)O3` (some centres not stated), which “Ratio CC50/EC50” value is on record?
A: The value was 118.75.

System: not listed separately
Test: Ratio of CC50 for human TZM-bl cells to EC50 for HIV 1 RTMDR infected in human TZM-bl cells
Conditions: not given

Q: With `CCOc1ccc2c(=O)cc(CC)oc2c1CN1CCN(C(=O)C(=O)c2cccs2)CC1` as the compound, how does the “Ratio CC50/EC50” value read?
A: Its value is 1.3.

Q: For `CCOc1ccc2c(=O)cc(CC)oc2c1CN1CCN(C(=O)C(=O)c2ccccc2)CC1`, which “Ratio CC50/EC50” value is on record?
A: The value was >1.37.

Q: With `CCc1cc(=O)c2ccc3c(c2o1)[C@@H](OC(=O)C12CCC(C)(C(=O)O1)C2(C)C)[C@@H](OC(=O)C12CCC(C)(C(=O)O1)C2(C)C)C(C)(C)O3` (some centres not stated) as the compound, how does the “Ratio CC50/EC50” value read?
A: Its value is 71.25.

System: not listed separately
Test: Cytotoxicity against human TZM-bl cells assessed as cell viability
Format: cell-based
Conditions: not given
Outline: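 TZM-bl cells (1 × 10^5 cells/mL) exposed to various compound concentrations in parallel with the antiviral assay timing. Averaged from at least three independent experiments.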

Q: Which CC50 does the source give for `CCOc1ccc2c(=O)cc(CC)oc2c1CN1CCN(C(=O)C(=O)c2cccs2)CC1` here?
A: The CC50 was > 22 µM.

Q: For `CCOc1ccc2c(=O)cc(CC)oc2c1CN1CCN(C(=O)C(=O)c2ccccc2)CC1`, which CC50 is on record?
A: The CC50 was > 22.3 µM.

Q: With `CCOc1ccc2c(=O)cc(CC)oc2c1CN1CCN(C(=O)C(=O)c2c[nH]c3ccccc23)CC1` as the compound, how does the CC50 read?
A: The CC50 was > 20.5 µM.

Q: Which CC50 does the source give for `CCc1cc(=O)c2ccc(OCc3cccc(C(=O)OC)c3)c(COC(=O)C34CCC(C)(C(=O)O3)C4(C)C)c2o1` (configuration not stated) here?
A: The CC50 was > 36.5 µM.

Q: For `CCc1cc(=O)c2ccc(OCc3cc(OC)cc(OC)c3)c(COC(=O)C34CCC(C)(C(=O)O3)C4(C)C)c2o1` (configuration not stated), which CC50 is on record?
A: The CC50 was > 36.3 µM.

Q: For `CCc1cc(=O)c2ccc3c(c2o1)[C@@H](OC(=O)C12CCC(C)(C(=O)O1)C2(C)C)[C@@H](OC(=O)C12CCC(C)(C(=O)O1)C2(C)C)C(C)(C)O3` (some centres not stated), which CC50 is on record?
A: The CC50 was 14.2 µM.

System: Human immunodeficiency virus 1
Test: Antiviral activity against HIV 1 NL4-3 infected in human TZM-bl cells after 48 hrs by luciferase reporter gene assay
Format: functional, organism-based
Conditions: Human immunodeficiency virus 1, NL4-3, TZM-bl
Outline: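 Single-round infection of TZM-bl cells with HIV-1 NL4-3 at 200 TCID50, in the presence of eight fourfold serial dilutions of compound. After 48 h, luciferase was read as RLU. Highest concentration tested was 20 μM.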

Q: With `CCOc1ccc2c(=O)cc(CC)oc2c1CN1CCN(C(=O)C(=O)c2cccs2)CC1` as the compound, how does the pEC50 read?
A: Its pEC50 is < 4.66.

Q: With `CCOc1ccc2c(=O)cc(CC)oc2c1CN1CCN(C(=O)C(=O)c2ccccc2)CC1` as the compound, how does the pEC50 read?
A: Its pEC50 is 4.78.

Q: With `CCOc1ccc2c(=O)cc(CC)oc2c1CN1CCN(C(=O)C(=O)c2c[nH]c3ccccc23)CC1` as the compound, how does the pEC50 read?
A: Its pEC50 is < 4.69.

Q: With `CCc1cc(=O)c2ccc(OCc3cccc(C(=O)OC)c3)c(COC(=O)C34CCC(C)(C(=O)O3)C4(C)C)c2o1` (configuration not stated) as the compound, how does the pEC50 read?
A: The pEC50 was 6.03.

Q: With `CCc1cc(=O)c2ccc(OCc3cc(OC)cc(OC)c3)c(COC(=O)C34CCC(C)(C(=O)O3)C4(C)C)c2o1` (configuration not stated) as the compound, how does the pEC50 read?
A: The pEC50 was 4.65.

Q: With `CCc1cc(=O)c2ccc3c(c2o1)[C@@H](OC(=O)C12CCC(C)(C(=O)O1)C2(C)C)[C@@H](OC(=O)C12CCC(C)(C(=O)O1)C2(C)C)C(C)(C)O3` (some centres not stated) as the compound, how does the pEC50 read?
A: Its pEC50 is 6.92.

System: not listed separately
Test: Chemical stability of the compound in 1% HCl assessed as compound remaining at 1 min by HPLC analysis
Format: physicochemical
Conditions: read-out: Stability
Outline: as §1

Q: Which remaining at […] does the source give for `Cc1cc(=O)oc2c3c(ccc12)OC(C)(C)[C@H](OC(=O)[C@@]12CC[C@@](C)(C(=O)O1)C2(C)C)[C@@H]3OC(=O)[C@@]12CC[C@@](C)(C(=O)O1)C2(C)C` here?
A: The remaining at […] was 100%.

Q: With `CCc1cc(=O)c2ccc3c(c2o1)[C@@H](OC(=O)C12CCC(C)(C(=O)O1)C2(C)C)[C@@H](OC(=O)C12CCC(C)(C(=O)O1)C2(C)C)C(C)(C)O3` (some centres not stated) as the compound, how does the remaining at […] read?
A: The remaining at […] was 100%.
